Results published in ChEMBL document CHEMBL4118263, “Synthesis, structure-activity relationship and molecular docking studies of 3-O-flavonol glycosides as cholinesterase inhibitors” (Bioorg Med Chem, 2018).

What was measured:
[1] = target: Acetylcholinesterase (Electrophorus electricus, UniProt O42275); experiment: Inhibition of electric eel AChE using acetylthiocholine iodide as substrate pretreated for 10 mins followed by substrate addition measured after 20 mins by Ellman's method
[2] = target: Cholinesterase (Equus caballus, UniProt P81908); experiment: Inhibition of horse serum BChE using butyrylthiocholine iodide as substrate pretreated for 10 mins followed by substrate addition measured after 20 mins by Ellman's method
Outline: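 Horse serum BChE was preincubated 10 min with test sample (20, 40, 60, 80, 100 μM). Butyrylthiocholine chloride (0.2 mM) was then added with DTNB (0.5 mM) in phosphate buffer pH 8 and incubated 20 min at 37 °C. Run in triplicate; IC50 by simple linear regression.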

Sequence of Cholinesterase (P81908 whole entry): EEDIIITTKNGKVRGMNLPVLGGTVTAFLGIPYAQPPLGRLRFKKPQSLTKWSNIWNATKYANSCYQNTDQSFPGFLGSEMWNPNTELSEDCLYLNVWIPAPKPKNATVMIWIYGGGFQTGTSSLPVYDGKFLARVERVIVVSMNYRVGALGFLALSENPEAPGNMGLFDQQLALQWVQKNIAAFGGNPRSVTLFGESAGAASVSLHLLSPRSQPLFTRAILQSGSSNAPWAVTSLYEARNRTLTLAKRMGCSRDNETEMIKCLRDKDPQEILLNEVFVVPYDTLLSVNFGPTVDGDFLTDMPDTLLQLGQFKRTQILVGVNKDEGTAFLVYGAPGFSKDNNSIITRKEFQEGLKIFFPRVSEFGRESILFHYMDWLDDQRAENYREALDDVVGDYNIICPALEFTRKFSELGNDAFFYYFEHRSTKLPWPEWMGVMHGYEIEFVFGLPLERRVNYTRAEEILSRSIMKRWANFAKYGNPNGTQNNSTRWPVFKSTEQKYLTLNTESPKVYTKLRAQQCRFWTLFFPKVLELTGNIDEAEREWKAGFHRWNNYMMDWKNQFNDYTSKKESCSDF
Sequence of Acetylcholinesterase (O42275 whole entry): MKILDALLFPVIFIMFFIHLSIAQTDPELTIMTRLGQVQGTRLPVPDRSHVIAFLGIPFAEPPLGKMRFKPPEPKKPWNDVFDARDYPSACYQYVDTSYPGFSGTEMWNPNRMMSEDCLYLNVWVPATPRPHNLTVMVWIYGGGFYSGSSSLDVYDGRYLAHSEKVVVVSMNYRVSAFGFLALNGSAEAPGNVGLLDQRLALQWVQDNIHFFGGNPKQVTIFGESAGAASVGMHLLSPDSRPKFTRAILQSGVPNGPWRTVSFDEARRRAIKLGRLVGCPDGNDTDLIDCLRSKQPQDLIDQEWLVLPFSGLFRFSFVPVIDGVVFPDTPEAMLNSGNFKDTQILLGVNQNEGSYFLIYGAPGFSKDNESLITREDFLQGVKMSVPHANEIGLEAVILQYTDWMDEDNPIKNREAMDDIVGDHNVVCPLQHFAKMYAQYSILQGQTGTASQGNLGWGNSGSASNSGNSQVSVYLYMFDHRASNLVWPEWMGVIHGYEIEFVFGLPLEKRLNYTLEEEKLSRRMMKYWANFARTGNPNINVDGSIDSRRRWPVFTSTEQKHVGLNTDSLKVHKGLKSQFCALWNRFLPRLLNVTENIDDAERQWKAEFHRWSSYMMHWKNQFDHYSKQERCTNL

Row | SMILES | IC50 [1] [µM] | IC50 [2] [µM]
1 | COc1ccc(-c2oc3ccccc3c(=O)c2O[C@@H]2O[C@H](COC(C)=O)[C@@H](OC(C)=O)[C@H](OC(C)=O)[C@H]2OC(C)=O)cc1 | 20.7 | 26
2 | CC(=O)OC[C@H]1O[C@@H](Oc2c(-c3ccc(CC(C)C)cc3)oc3ccccc3c2=O)[C@H](OC(C)=O)[C@@H](OC(C)=O)[C@@H]1OC(C)=O | 2.05 | 5.42
3 | CC(=O)OC[C@H]1O[C@@H](Oc2c(-c3cccs3)oc3ccccc3c2=O)[C@H](OC(C)=O)[C@@H](OC(C)=O)[C@@H]1OC(C)=O | 18.5 | 25.5
4 | CC(=O)OC[C@H]1O[C@@H](Oc2c(-c3ccc(Br)cc3)oc3cc(C)ccc3c2=O)[C@H](OC(C)=O)[C@@H](OC(C)=O)[C@@H]1OC(C)=O | 22.4 | 30.6
5 | CC(=O)OC[C@H]1O[C@@H](Oc2c(-c3ccccc3C(=O)O)oc3ccccc3c2=O)[C@H](OC(C)=O)[C@@H](OC(C)=O)[C@@H]1OC(C)=O | 34 | 48.4
6 | CC(=O)Nc1ccc(-c2oc3ccccc3c(=O)c2O[C@@H]2O[C@H](COC(C)=O)[C@@H](OC(C)=O)[C@H](OC(C)=O)[C@H]2OC(C)=O)cc1 | 38.7 | 39.7
7 | CC(=O)OC[C@H]1O[C@@H](Oc2c(-c3ccc(Br)cc3)oc3ccccc3c2=O)[C@H](OC(C)=O)[C@@H](OC(C)=O)[C@@H]1OC(C)=O | 10.2 | 3.12
8 | CC(=O)OC[C@H]1O[C@@H](Oc2c(-c3ccccc3)oc3ccccc3c2=O)[C@H](OC(C)=O)[C@@H](OC(C)=O)[C@@H]1OC(C)=O | 103 | 45.9
9 | CC(=O)OC[C@H]1O[C@@H](Oc2c(-c3cccc4ccccc34)oc3ccccc3c2=O)[C@H](OC(C)=O)[C@@H](OC(C)=O)[C@@H]1OC(C)=O | 36.4 | 18.7
10 | CC(=O)OC[C@H]1O[C@@H](Oc2c(-c3ccc(F)cc3)oc3ccccc3c2=O)[C@H](OC(C)=O)[C@@H](OC(C)=O)[C@@H]1OC(C)=O | 29.2 | 49.8
